As usually defined, the IC50 is the concentration at which inhibition is half-maximal. Low readings indicate inhibition by little substance, high ones a need for much substance. As a reminder, the MIC is the lowest concentration that inhibits growth of the organism. A higher MIC goes with a need for much substance.

≈ marks a conversion by molar mass, not a printed value. Some results are limits rather than exact numbers.

Assay [1] deals with Streptococcus pneumoniae. Kind of assay: Inhibitory concentration against purified cephalosporin-resistant PBP2x.505 from Streptococcus pneumoniae. The assay is classed as functional. In short, it runs like this: (§1)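 PBPs purified to homogeneity. IC50 measured by competition with fluorescent dansyl-penicillin or a coumarin analogue probe. Protein-bound fluorescence determined after TCA precipitation, filtration on glass fibre filters and drying, read on a fluorimeter.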

The test system of a further assay is Citrobacter freundii. The assay is described as follows: In vitro minimum inhibitory concentration required to produce antibacterial activity against Citrobacter freundii 902. The assay is classed as functional. A digest of the protocol:
(§2)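 Two-fold agar dilution on Mueller-Hinton agar. Overnight broth cultures diluted in fresh broth to […]; 10⁴ CFU/spot applied by inoculating apparatus onto plates with graded drug concentrations. Incubated 18 h at 37 °C; MIC taken as the lowest concentration giving complete growth inhibition.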

Another assay deals with Enterococcus faecalis. Kind of assay: In vitro minimum inhibitory concentration required to produce antibacterial activity against Enterococcus faecalis ATCC 29212. It is filed as functional. In short, it runs like this: as §2
Assay [2] concerns Staphylococcus epidermidis. Kind of assay: Inhibitory concentration against purified beta-Lactam-resistant PBP2 from Staphylococcus epidermidis. The assay is classed as functional. In short, it runs like this:
as §1

For assay [3], the system named is Staphylococcus aureus. Kind of assay: In vitro minimum inhibitory concentration required to produce antibacterial activity against Staphylococcus aureus 887MSSA. The assay is classed as functional. A digest of the protocol: as §2
The subject of assay [4] is Streptococcus pneumoniae. The assay is described as follows: In vitro minimum inhibitory concentration required to produce antibacterial activity against Streptococcus pneumoniae 1/37(pen r). It is filed as functional. In short, it runs like this:
as §2

Assay [5] has as its system Streptococcus pneumoniae. Kind of assay: Inhibitory concentration against purified PBP2x from Streptococcus pneumoniae. The assay is classed as functional. In short, it runs like this:
as §1

Assay [6] addresses Beta-lactamase (Bacillus licheniformis) (UniProt P00808). The assay is described as follows: Rate of hydrolysis in 0.1 M sodium phosphate buffer at pH=7.0 by Beta lactamase (B.l icheniformis 749/C). A digest of the protocol:
(§3)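 β-Lactamases purified to homogeneity; hydrolysis rate of the cephalosporin substrate measured in 0.1 M sodium phosphate buffer, pH 7.0, by standard methods.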

Assay [7] relates to Streptococcus pneumoniae. Kind of assay: Minimum inhibitory concentration for antibacterial activity against Streptococcus pneumoniae Q19 (pen s). The assay is classed as functional. In short, it runs like this: as §2
A further assay concerns Enterobacter cloacae. Kind of assay: In vitro minimum inhibitory concentration required to produce antibacterial activity against Enterobacter cloacae 908SSI. The assay is classed as functional. In short, it runs like this:
as §2

Assay [8] deals with T1, Beta-lactamase SHV-1 (Escherichia coli) (UniProt P0AD63).
T1 sequence (whole entry): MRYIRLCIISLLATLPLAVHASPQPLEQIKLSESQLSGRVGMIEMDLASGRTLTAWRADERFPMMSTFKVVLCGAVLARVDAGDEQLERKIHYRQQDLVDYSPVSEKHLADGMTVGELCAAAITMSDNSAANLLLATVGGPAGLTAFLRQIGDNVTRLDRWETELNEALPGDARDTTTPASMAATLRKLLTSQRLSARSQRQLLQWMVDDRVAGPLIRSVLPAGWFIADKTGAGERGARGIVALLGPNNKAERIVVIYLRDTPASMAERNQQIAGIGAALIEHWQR
Kind of assay: Rate of hydrolysis in 0.1 M sodium phosphate buffer at pH=7.0 by Beta lactamase (SHV-2). In short, it runs like this: as §3

Assay [9] concerns Escherichia coli. Kind of assay: Inhibitory concentration against purified penicillin-binding protein(PBP) 1bgamma of Escherichia coli. It is filed as functional. In short, it runs like this: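 PBP purified to homogeneity. IC50 from competition with dansyl-penicillin or a coumarin analogue; protein-bound fluorescence recovered by TCA precipitation and glass-fibre filtration, then read by fluorimetry after drying.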

The target in assay [10] is T1, Beta-lactamase SHV-1 (Escherichia coli). Kind of assay: Rate of hydrolysis in 0.1 M sodium phosphate buffer at pH=7.0 by Beta lactamase (SHV-4). Conditions: Proteus vulgaris. In short, it runs like this: as §3
The test system of the next assay is Pseudomonas aeruginosa. Kind of assay: In vitro minimum inhibitory concentration required to produce antibacterial activity against Pseudomonas aeruginosa ATCC 27853. The assay is classed as functional. In short, it runs like this: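 Two-fold agar dilution on Mueller-Hinton agar. Overnight broth cultures diluted in fresh broth, inoculum 10⁴ CFU/spot applied by inoculating apparatus to plates with graded drug concentrations. Plates incubated 18 h at 37 °C. MIC taken as lowest concentration completely inhibiting growth.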

The subject of assay [11] is Staphylococcus aureus. The assay is described as follows: In vitro minimum inhibitory concentration required to produce antibacterial activity against Staphylococcus aureus 743 MRSA. The assay is classed as functional. In short, it runs like this: as §2
In assay [12] the target is Beta-lactamase TEM (Escherichia coli) (UniProt P62593). Kind of assay: Rate of hydrolysis in 0.1 M sodium phosphate buffer at pH=7.0 by Beta lactamase (TEM-4). In short, it runs like this: as §3
Assay [13] has as its system Escherichia coli. The assay is described as follows: In vitro minimum inhibitory concentration required to produce antibacterial activity against Escherichia coli 25922. It is filed as functional. A digest of the protocol: as §2
The subject of a further assay is Enterococcus durans. Kind of assay: Inhibitory concentration against purified beta-Lactam resistant PBP5 from Enterococcus durans. It is filed as functional. In short, it runs like this: as §1
In assay [14] the test system is Streptococcus pneumoniae. Kind of assay: Inhibitory concentration against purified cephalosporin-resistant PBP2x.604 from Streptococcus pneumoniae. It is filed as functional. In short, it runs like this: as §1
For assay [15], the target named is Beta-lactamase TEM (Escherichia coli) (UniProt P62593). The assay is described as follows: Rate of hydrolysis in 0.1 M sodium phosphate buffer at pH=7.0 by Beta lactamase (TEM-3). A digest of the protocol:
as §3

Sequence of Beta-lactamase TEM (Escherichia coli) (P62593 whole entry): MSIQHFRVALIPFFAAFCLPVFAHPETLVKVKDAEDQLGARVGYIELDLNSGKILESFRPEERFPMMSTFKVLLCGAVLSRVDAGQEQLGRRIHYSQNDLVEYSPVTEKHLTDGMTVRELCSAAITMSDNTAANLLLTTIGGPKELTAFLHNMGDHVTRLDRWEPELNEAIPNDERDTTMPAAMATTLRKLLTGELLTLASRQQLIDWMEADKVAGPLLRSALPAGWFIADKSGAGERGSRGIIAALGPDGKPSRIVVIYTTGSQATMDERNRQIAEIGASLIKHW
Sequence of Beta-lactamase (Bacillus licheniformis) (P00808 whole entry): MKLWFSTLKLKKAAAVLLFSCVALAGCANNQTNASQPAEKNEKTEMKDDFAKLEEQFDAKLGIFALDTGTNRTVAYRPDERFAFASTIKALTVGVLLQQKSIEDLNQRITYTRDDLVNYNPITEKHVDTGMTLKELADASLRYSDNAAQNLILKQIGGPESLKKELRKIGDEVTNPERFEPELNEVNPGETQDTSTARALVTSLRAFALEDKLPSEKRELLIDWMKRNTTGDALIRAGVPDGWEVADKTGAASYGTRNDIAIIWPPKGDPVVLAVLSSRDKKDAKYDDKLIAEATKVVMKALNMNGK

`CO/N=C(\C(=O)N[C@@H]1C(=O)N2C(C(=O)O)=C(CSc3nc(=O)c(O)nn3C)CS[C@H]12)c1csc(N)n1` [CEFTRIAXONE]: the IC50 was 2500 nM in the assay on Streptococcus pneumoniae [1]; 960000 nM in [2]; 500 nM with Streptococcus pneumoniae [5]; 290 nM in the assay on Escherichia coli [9]; greater than 500000 nM in the assay on Enterococcus durans; 5500 nM with Streptococcus pneumoniae [14]. In addition, the MIC is 0.25 µg/mL (≈ 0.451 µM) against Citrobacter freundii; greater than 32 µg/mL with Enterococcus faecalis; 4 µg/mL (≈ 7.21 µM) in the assay on Staphylococcus aureus [3]; 2 µg/mL (≈ 3.61 µM) in the assay on Streptococcus pneumoniae [4]; no more than 0.06 µg/mL in the assay on Streptococcus pneumoniae [7]; 0.5 µg/mL (≈ 0.902 µM) against Enterobacter cloacae. Besides, the MIC against Pseudomonas aeruginosa was 16 µg/mL (≈ 28.9 µM); against Staphylococcus aureus [11], greater than 32 µg/mL; against Escherichia coli [13], no more than 0.06 µg/mL. Besides, the Activity (M min-1 (M of enzyme)-1) in [6] turned out to be 1890; in [8] it was 2310; in [10], 3340; in assay [12], 643; in [15], 79.

The values above are taken from ChEMBL document CHEMBL1129566 (J Med Chem, 1996).
